Assay results as given in ChEMBL document CHEMBL4715933, “Identification of Potent Reverse Indazole Inhibitors for HPK1” (ACS Med Chem Lett, 2021).

Key:
[1] = Mean residence time in Wistar Han rat at 0.1 mg/kg, iv; format: ADME, organism-based; details: in vivo
Outline: (§1)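 Male Wistar Han rats dosed intravenously at 0.1 mg/kg, given as a solution in DMSO/PEG400/H2O. Plasma PK parameters derived: total plasma clearance, volume of distribution, mean residence time and half-life. Unbound clearance accounts for plasma protein binding.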

[2] = Volume of distribution in Wistar Han rat at 0.1 mg/kg, iv; format: ADME, organism-based; details: in vivo; outline: as §1
[3] = target: T1, Mitogen-activated protein kinase kinase kinase kinase 1 (Homo sapiens, UniProt Q92918); assay: Displacement of Tracer 222 from N-terminal GST-tagged human recombinant HPK1 (1 to 346 residues ) expressed in baculovirus-infected Sf9 cells incubated for 1 hr by HTRF lanthascreen binding assay
T1 sequence (Q92918 whole entry, the tested form may be a part): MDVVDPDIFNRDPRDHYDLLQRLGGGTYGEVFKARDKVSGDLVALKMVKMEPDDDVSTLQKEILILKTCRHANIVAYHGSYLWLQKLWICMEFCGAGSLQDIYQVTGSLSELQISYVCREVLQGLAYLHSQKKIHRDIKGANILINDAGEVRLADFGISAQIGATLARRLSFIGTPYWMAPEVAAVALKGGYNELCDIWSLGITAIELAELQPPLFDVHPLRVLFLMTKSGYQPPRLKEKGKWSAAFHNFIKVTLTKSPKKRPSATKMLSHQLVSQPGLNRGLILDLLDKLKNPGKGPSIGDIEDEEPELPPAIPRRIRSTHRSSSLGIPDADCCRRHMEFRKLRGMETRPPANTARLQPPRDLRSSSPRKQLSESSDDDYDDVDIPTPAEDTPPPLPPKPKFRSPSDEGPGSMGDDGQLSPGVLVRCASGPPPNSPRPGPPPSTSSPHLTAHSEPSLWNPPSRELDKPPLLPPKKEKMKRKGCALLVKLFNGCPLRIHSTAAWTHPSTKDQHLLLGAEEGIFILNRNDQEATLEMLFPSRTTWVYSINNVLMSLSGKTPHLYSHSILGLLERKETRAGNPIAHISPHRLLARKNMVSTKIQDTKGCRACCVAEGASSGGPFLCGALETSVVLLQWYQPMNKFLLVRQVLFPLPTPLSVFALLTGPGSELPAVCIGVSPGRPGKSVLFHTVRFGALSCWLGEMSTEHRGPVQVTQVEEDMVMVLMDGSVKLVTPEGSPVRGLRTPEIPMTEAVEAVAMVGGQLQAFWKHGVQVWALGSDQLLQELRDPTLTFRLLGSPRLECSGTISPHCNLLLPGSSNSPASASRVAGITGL
Outline: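 Binding (tracer-displacement) format run with tracer at a concentration approximately equal to its Kd; IC50 derived from displacement.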

Homo sapiens [4] = organism: Homo sapiens; assay: Selectivity ratio of IC50 for JAK2 (unknown origin) by ATP competitive binding assay to IC50 for N-terminal GST-tagged human recombinant HPK1 (1 to 346 residues ) expressed in baculovirus-infected Sf9 cells by HTRF lanthascreen binding assay
Outline: (§2)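 Ratio of off-target kinase IC50 (JAK1, JAK2 or CDK2) to HPK1 IC50. The off-target kinase assays were run at ATP approximately equal to Km(ATP). HPK1 IC50 came from the tracer-displacement assay with tracer at approximately Kd(tracer).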

Homo sapiens [5] = organism: Homo sapiens; assay: Selectivity ratio of IC50 for JAK1 (unknown origin) by ATP competitive binding assay to IC50 for N-terminal GST-tagged human recombinant HPK1 (1 to 346 residues ) expressed in baculovirus-infected Sf9 cells by HTRF lanthascreen binding assay; outline: as §2
[6] = Total Plasma clearance in Wistar Han rat at 0.1 mg/kg, iv; format: ADME, organism-based; outline: as §1
Homo sapiens [7] = organism: Homo sapiens; assay: Selectivity ratio of IC50 for CDK2 (unknown origin) by ATP competitive binding assay to IC50 for N-terminal GST-tagged human recombinant HPK1 (1 to 346 residues ) expressed in baculovirus-infected Sf9 cells by HTRF lanthascreen binding assay; outline: as §2
[8] = Apparent permeability of compound in dog MDCKII cells; format: ADME, cell-based, Canis lupus familiaris, MDCK-II; details: MDCK
[9] = target: T1, Mitogen-activated protein kinase kinase kinase kinase 1; assay: Inhibition of HPK1 in human PBMC assessed as inhibition of SLP76 phosphorylation by ELISA
Outline: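 Target-engagement assay in human peripheral blood mononuclear cells with ELISA readout of SLP76 phosphorylation. Total-cell IC50 reported. Unbound IC50 obtained by correcting for compound binding to the 10% FBS present in the assay medium.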

[10] = Half life in Wistar Han rat at 0.1 mg/kg, iv; format: ADME, organism-based; details: in vivo; outline: as §1
[11] = Unbound clearance in Wistar Han rat at 0.1 mg/kg, iv; format: ADME, organism-based; details: in vivo; outline: as §1

| Structure (SMILES) | MRT [1] [h] | Vd [2] [L/kg] | IC50 [3] [µM] | Ratio IC50 (Homo sapiens [4]) | Ratio IC50 (Homo sapiens [5]) | clearance [6] [L/h/kg] | Ratio IC50 (Homo sapiens [7]) | Papp [8] [nm/s] | IC50 [9] [µM] | half-life [10] [h] | CL free [11] [L/h/kg] |
| --- | --- | --- | --- | --- | --- | --- | --- | --- | --- | --- | --- |
| CN1CCN(c2cc(-c3n[nH]c4ccc(-c5cnn6c5CCC6)cc34)ccn2)CC1 | 1 | 7.1 | 0.0091 | 1110 | 205 | 7.02 | – | – | – | – | – |
| C[C@@H]1CN(c2cc(-n3ncc4ccc(-c5cnn6c5OCCC6)cc43)ccn2)C[C@H](C)N1C | 2.6 | 1.4 | 1.46 | 7 | 7 | 0.522 | – | – | – | – | – |
| CCOc1cccc(F)c1-c1cc2c(cn1)cnn2-c1ccc(N2CCN(C)CC2)cc1 | – | – | 0.557 | 18 | 18 | – | 18 | – | – | – | – |
| Cc1ccccc1-c1cc2c(cn1)cnn2-c1ccc(N2CCN(C)CC2)cc1 | – | – | 0.41 | 24 | 24 | – | – | – | – | – | – |
| COc1cccc(F)c1-c1cc2c(cn1)cnn2-c1ccnc(N2CCN(C)CC2)n1 | – | – | 0.0067 | 125 | 1480 | – | 10 | – | – | – | – |
| COc1cccc(F)c1-c1cc2c(cn1)cnn2-c1cccc(N2CCOCC2)n1 | – | – | 0.034 | 18 | 92 | – | 12 | – | – | – | – |
| Cc1cccc(F)c1-c1cc2c(cnn2-c2ccc(N3CCN(C)CC3)cc2)cc1C#N | – | 18 | 0.028 | – | 357 | 9.06 | 357 | < 80 | > 10 | 2.2 | – |
| COc1cccc(F)c1-c1cc2c(cn1)cnn2-c1cccc(N2CCCC2)n1 | – | – | 0.109 | – | – | – | – | – | – | – | – |
| COc1cccc(F)c1-c1cc2c(cn1)cnn2-c1cccc(N2CCCC2=O)n1 | – | – | 0.213 | – | – | – | – | – | – | – | – |
| CN1CCN(c2ccc(-n3ncc4cnc(-c5ccccc5)cc43)cc2)CC1 | – | – | 0.826 | 12 | 12 | – | – | – | – | – | – |
| COc1cccc(F)c1-c1cc2c(cn1)cnn2-c1cccc(N2CC[C@H](N(C)C)C2)n1 | – | 0.3 | 0.0012 | 393 | 3070 | 0.288 | 281 | 300 | > 10 | 1.2 | – |
| COc1cccc(F)c1-c1cc2c(cn1)cnn2-c1cccc(N2CC(N)C2)n1 | – | – | 0.032 | 24 | 59 | – | 10 | – | – | – | – |
| COc1cccc(F)c1-c1cc2c(cn1)cnn2-c1ccc(N2CCN(C)CC2)cn1 | – | – | 0.031 | 61 | 95 | – | 77 | – | – | – | – |
| Cc1cccc(F)c1-c1ccc2cnn(-c3ccc(N4CCN(C)CC4)cc3)c2c1 | – | – | 1.47 | – | – | – | – | – | – | – | – |
| Cc1cccc(F)c1-c1cc2c(cn1)cnn2-c1cnn(C)c1 | – | – | 1.09 | – | – | – | – | – | – | – | – |
| COc1cccc(F)c1-c1cc2c(cn1)cnn2-c1ccccc1 | – | – | 1.05 | 10 | 10 | – | – | – | – | – | – |
| COc1cccc(F)c1-c1cc2c(cn1)cnn2-c1ccc(N2CCOCC2)cc1 | – | – | 0.101 | 99 | 99 | – | – | – | – | – | – |
| CNC1CCN(c2cccc(-n3ncc4cnc(-c5c(F)cccc5OC)cc43)n2)CC1 | – | – | 0.017 | 90 | 112 | – | 8.5 | – | – | – | – |

| Structure (SMILES) | MRT [1] [h] | Vd [2] [L/kg] | IC50 [3] [µM] | Ratio IC50 (Homo sapiens [4]) | Ratio IC50 (Homo sapiens [5]) | clearance [6] [L/h/kg] | Ratio IC50 (Homo sapiens [7]) | Papp [8] [nm/s] | IC50 [9] [µM] | half-life [10] [h] | CL free [11] [L/h/kg] |
| --- | --- | --- | --- | --- | --- | --- | --- | --- | --- | --- | --- |
| COc1cccc(F)c1-c1cc2c(cn1)cnn2-c1ccc(N2CCN(C)CC2)cc1 | – | – | 0.089 | 112 | 112 | – | 112 | – | – | – | – |
| COc1cccc(F)c1-c1cc2c(cn1)cnn2-c1cccc(N2CCCCC2)n1 | – | – | 0.04 | 26 | 252 | – | 43 | – | – | – | – |
| COc1cccc(F)c1-c1cc2c(cn1)cnn2-c1cccc(N2CC3(CCCNC3)C2)n1 | – | – | 0.013 | 177 | 792 | – | 45 | – | – | – | – |
| COc1cccc(F)c1-c1cc2c(cn1)cnn2-c1cccc(N2CCNCC2)n1 | – | – | 0.0038 | 204 | 446 | – | 29 | – | – | – | – |
| COc1cccc(F)c1-c1cc2c(cn1)cnn2-c1cccc(N)n1 | – | – | 0.518 | – | – | – | – | – | – | – | – |
| COc1cccc(F)c1-c1cc2c(cn1)cnn2-c1cccc(N2CCN(C)CC2)c1 | – | – | 0.408 | 25 | 25 | – | – | – | – | – | – |
| COc1cccc(F)c1-c1cc2c(cn1)cnn2-c1ccnc(N2CCN(C)CC2)c1 | – | – | 0.06 | 61 | 167 | – | 167 | – | – | – | – |
| COc1ccncc1-c1cc2c(cn1)cnn2-c1ccc(N2CCN(C)CC2)cc1 | – | – | 0.12 | 83 | 83 | – | 4 | – | – | – | – |
| CNC1CCc2c1ccc(F)c2-c1cc2c(cn1)cnn2-c1ccc(N2CCN(C)CC2)cc1 (racemic) | – | – | 0.193 | 52 | 52 | – | 52 | – | – | – | – |
| CN1CCN(c2cc(-c3n[nH]c4cnc(-c5cnn6c5CCC6)cc34)ccn2)CC1 | 1.9 | 15 | 0.015 | 32 | 45 | 7.8 | – | – | – | – | – |
| CNC(=O)N1CCN(c2cccc(-n3ncc4cnc(-c5c(F)cccc5OC)cc43)n2)CC1 | – | – | 0.011 | 32 | 311 | – | 30 | – | – | – | – |
| COC(=O)N1CCN(c2cccc(-n3ncc4cnc(-c5c(F)cccc5OC)cc43)n2)CC1 | – | – | 0.032 | 5 | 65 | – | 11 | – | – | – | – |
| COc1cccc(F)c1-c1cc2c(cnn2-c2cccc(N3CCN(C)CC3)n2)cc1C#N | – | 2.3 | 0.002 | 130 | 1320 | 0.72 | 115 | < 140 | > 10 | 3.1 | 1194.8 |
| Cc1cccc(F)c1-c1cc2c(cn1)cnn2-c1ccc(N2CCN(C)CC2)cc1 | – | – | 0.121 | 83 | 83 | – | 83 | – | – | – | – |
| COc1cccc(F)c1-c1cc2c(cn1)cnn2-c1cc(Cl)cc(N2CCN(C)CC2)n1 | – | – | 0.0018 | 134 | 347 | – | 597 | – | – | – | – |
| COc1cccc(-n2ncc3cnc(-c4c(F)cccc4OC)cc32)n1 | – | – | 0.103 | 21 | 97 | – | 5 | – | – | – | – |
| Cc1cccc(C)c1-c1cc2c(cn1)cnn2-c1ccc(N2CCN(C)CC2)cc1 | – | – | 0.284 | 35 | 35 | – | 35 | – | – | – | – |
